Data published in ChEMBL document CHEMBL4138314, “Synthesis and Evaluation of N-Phenyl-3-sulfamoyl-benzamide Derivatives as Capsid Assembly Modulators Inhibiting Hepatitis B Virus (HBV)” (J Med Chem, 2018).
Converted amounts (≈) assume the structure as drawn. The source made the active and inactive calls. The rule behind the calls is not given here.

Legend:
[1] = biological target: Core antigen (Hepatitis B virus) (UniProt Q03732); test: Induction of HBV Maleimidyl BoDIPY-FL-labeled capsid Cp*150 mutant aggregation incubated for 30 mins measured every 10 secs for 30 mins by fluorescence quenching assay
[2] = system: Hepatitis B virus; test: Induction of HBV capsid core protein CP149 aggregation assessed as large aberrant structure formation at 20 uM after 24 hrs by size exclusion chromatographic analysis
Procedure, shortened: (§1)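 Recombinant HBV core assembly domain (aa 1–149, Cp149) was incubated with compound at 20 µM for 24 h, with a no-compound control run in parallel. Size exclusion chromatography gave the ratio of Cp149 dimer AUC to aggregated Cp149 AUC.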

[3] = Kinetic solubility of the compound at pH 7.4 after 4 hrs by UPLC-UV analysis; type: physicochemical; conditions: buffer, read-out: Kinetic_solubility
[4] = system: Hepatitis B virus; test: Induction of HBV capsid core protein CP149 aggregation assessed as ratio between area under the curve for observed amount of core dimer and area under the curve for aggregated core protein at 20 uM after 24 hrs by size exclusion chromatographic analysis; procedure, shortened: as §1
[5] = Drug metabolism in human liver microsomes at 1 uM after 15 mins by LC-MS/MS analysis; type: ADME, microsome; conditions: read-out: Drug metabolism
Procedure, shortened: (§2)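 Compound incubated 15 min with human or mouse liver microsomes; stability expressed as percent turnover (metabolised) at 15 min.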

[6] = Cytotoxicity against human HepG2 cells after 6 days by resazurin assay; type: cell-based
[7] = system: HBV genotype D; test: Antiviral activity against HBV genotype D infected in human HepG2.2.15 cells assessed as inhibition of viral DNA level treated twice for 3 days measured after 6 days by real time PCR; type: functional, organism-based; conditions: for EC50: Hepatitis B virus; for Activity: hepatitis B virus genotype D
[8] = Drug metabolism in mouse liver microsomes at 1 uM after 15 mins by LC-MS/MS analysis; type: ADME, microsome; conditions: read-out: Drug metabolism; procedure, shortened: as §2
[9] = system: Hepatitis B virus; test: Antiviral activity against Hepatitis B virus infected in human HepG2.117 cells assessed as inhibition of viral DNA level after 3 days by real time PCR; type: functional, organism-based; conditions: HepG2.117, 72 h
[10] = (§3) Cytotoxicity against human HepG2 cells after 4 to 6 days by resazurin assay; type: cell-based; conditions: HepG2 cells
[11] = Drug metabolism in human primary hepatocytes assessed as cleavage of N-phenylamide; type: ADME, cell-based, Hepatocyte
Procedure, shortened: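 Compound incubated with primary hepatocytes and checked for cleavage of the N-phenylamide bond.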

[12] = Cytotoxicity against human HepG2 cells after 4 days by resazurin assay; type: cell-based
[13] = biological target: 5-hydroxytryptamine receptor 2B (Homo sapiens, UniProt P41595); test: Antagonist activity at 5-HT2B (unknown origin); type: functional
Procedure, shortened: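 Receptor/ion channel/transporter panel of 80 targets screened at 10 µM, giving percent effect at 5-HT2B; follow-up 5-HT2B functional testing in agonist and antagonist modes, with antagonist IC50 determined.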

[14] = system: HepG2; test: as §3; type: cell-based; conditions: hepg2
[15] = system: HBV genotype D; test: Antiviral activity against HBV genotype D infected in chimeric mouse with humanized liver assessed as log reduction in viral DNA level in serum at 0.03 mg/kg, po qd for 28 days by RT-PCR method; type: functional, hepatitis B virus genotype D
Procedure, shortened: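 HBV genotype D-infected chimeric mice with humanized liver (human hepatocyte replacement index ≥70%, judged by serum human albumin). Dosing was once daily for 28 days: test article 200 mg/kg s.c., entecavir 0.03 mg/kg oral as positive control, and oral saline as negative control. The read-out was serum HBV DNA (copies/mL), given as mean log change from baseline at day 29.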

Chain of Core antigen (Hepatitis B virus) (Q03732 as listed by the source): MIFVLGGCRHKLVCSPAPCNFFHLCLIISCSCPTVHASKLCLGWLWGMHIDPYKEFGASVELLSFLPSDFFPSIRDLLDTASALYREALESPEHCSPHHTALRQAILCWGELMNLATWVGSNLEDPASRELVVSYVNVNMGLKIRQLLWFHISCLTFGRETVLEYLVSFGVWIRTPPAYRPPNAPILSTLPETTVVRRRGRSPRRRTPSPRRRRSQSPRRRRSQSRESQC
Chain of 5-hydroxytryptamine receptor 2B (P41595 whole entry): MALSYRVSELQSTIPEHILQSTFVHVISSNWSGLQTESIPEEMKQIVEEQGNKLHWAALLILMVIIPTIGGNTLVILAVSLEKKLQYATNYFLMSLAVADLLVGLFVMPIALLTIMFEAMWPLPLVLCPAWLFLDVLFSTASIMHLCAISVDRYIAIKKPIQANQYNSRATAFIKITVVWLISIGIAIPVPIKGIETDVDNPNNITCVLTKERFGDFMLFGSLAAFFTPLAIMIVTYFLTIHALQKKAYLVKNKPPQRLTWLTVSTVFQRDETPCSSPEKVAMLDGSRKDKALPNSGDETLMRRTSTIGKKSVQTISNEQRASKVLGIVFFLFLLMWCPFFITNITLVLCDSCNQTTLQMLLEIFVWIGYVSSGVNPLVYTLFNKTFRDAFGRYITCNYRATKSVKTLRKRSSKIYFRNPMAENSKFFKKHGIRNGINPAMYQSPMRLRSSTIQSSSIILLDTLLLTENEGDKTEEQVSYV

| Structure (SMILES) | Activity [1] | Activity [2] | solubility kinetic at 4 h [3] | Ratio [4] | metabolised at 0.25 h, 1 µM [5] | CC50 at 144 h [6] | EC50 [7] | Activity [7] | metabolised at 0.25 h, 1 µM [8] | EC50 [9] | CC50 [10] | Drug metabolism [11] | CC50 at 96 h [12] | IC50 [13] | EC20 [14] | log(activity) [15] |
| --- | --- | --- | --- | --- | --- | --- | --- | --- | --- | --- | --- | --- | --- | --- | --- | --- |
| O=C(Nc1ccccc1)c1cccc(S(=O)(=O)NC2CCCC2)c1 | Active | inactive | 91 µM (≈ 31.3 µg/mL) | 0.3 | 94% | 27.2 µM | 600 nM | Dose-dependent effect | 98% | – | – | – | – | – | – | – |
| Cc1cc(NC(=O)c2cccc(S(=O)(=O)NC3(C)COC3)c2)ccc1F | Active | – | > 100 µM | – | 7% | – | 120 nM | – | 65% | 300 nM | 47.1 µM | Metabolite_Detected | – | – | – | – |
| O=C(Nc1ccc(F)cc1)c1cccc(C(=O)NC2CCCCC2)c1 | – | – | < 0.4 µM | 6.4 | 56% | – | > 100000 nM | – | 93% | > 25000 nM | – | – | > 100 µM | 90 nM | – | – |
| O=C(Nc1ccccc1)c1cc(S(=O)(=O)N2CCCCC2)c(Cl)cc1Cl | Active | inactive | 2 µM (≈ 0.827 µg/mL) | 0.2 | 99% | > 25 µM | 500 nM | Dose-dependent effect | 100% | – | – | – | – | – | – | – |
| CC(C)NS(=O)(=O)c1cccc(C(=O)Nc2ccc(F)c(F)c2)c1 | Active | – | > 100 µM | – | 18% | – | 210 nM | – | 60% | 400 nM | – | – | – | 230 nM | 1 µM | – |
| C=C1[C@H](CO)[C@@H](O)C[C@@H]1n1cnc2c(=O)[nH]c(N)nc21.O [ENTECAVIR] | – | – | – | – | – | – | – | – | – | – | – | – | – | – | – | 3.03 |
